An excerpt weighted towards active compounds, which were near 3.7% of everything screened.
core dimer inh: inhibitors of HCV core protein dimerization, primary screen, biochemical, TR-FRET, high-throughput | TR-FRET GST/Flag-core106 dimerization, 1536-well | hit rate 0.33% among 300,000 | inhibition, % at 5 µM;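 active = inhibition above the mean of all tested compounds plus 3 SD, set per screening campaign, cut at about 45% in these data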
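Assay system: Tagged HCV core106 pair (GST and Flag) | Buffer or medium: KF-containing HEPES buffer, pH 7.45, DTT, CHAPS, BSA | Also added: Eu donor and XL665 acceptor anti-tag antibodies | Dosing: One concentration, 5 µM, in 0.5% DMSO | Timing: 4 h at 22.5 °C | Technique: TR-FRET 671 and 617 nm emission | Repeats: Singlicate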
rCAG binder: binders of r(CAG) RNA repeats, primary screen, biochemical, fluorescence | r(CAG) RNA repeat, TO-PRO-1 dye displacement fluorescence | inhibition, % at 3 µM | hit rate 1.3% among 370,000 | AID 651821, 2012;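 active = inhibition above the plate cutoff, the mean of all test compounds on that plate plus 3 SD, cut at about 35% in these data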;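 note: 0% = DMSO alone and 100% = 100 µM mitoxantrone as full dye displacement; higher means more dye released from RNA so lower well fluorescence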
TAAR1 antagonist: human TAAR1 antagonists, primary screen, Fluo-8 calcium fluorescence, CHO RD-HGA16 cells; hit rate 1.5% among 360,000; inhibition, % at 3 µM; Trace amine-associated receptor 1 (Homo sapiens), Q96RJ0; antagonist; AID 624466, 2012;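 active = inhibition above a per-plate cutoff, the mean inhibition of test compounds on that plate plus 3 SD, cut at about 49% in these data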;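 note: 0% = DMSO plus EC80 beta-PEA response and 100% = DMSO alone without agonist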
Target sequence (Q96RJ0 whole entry, looked up): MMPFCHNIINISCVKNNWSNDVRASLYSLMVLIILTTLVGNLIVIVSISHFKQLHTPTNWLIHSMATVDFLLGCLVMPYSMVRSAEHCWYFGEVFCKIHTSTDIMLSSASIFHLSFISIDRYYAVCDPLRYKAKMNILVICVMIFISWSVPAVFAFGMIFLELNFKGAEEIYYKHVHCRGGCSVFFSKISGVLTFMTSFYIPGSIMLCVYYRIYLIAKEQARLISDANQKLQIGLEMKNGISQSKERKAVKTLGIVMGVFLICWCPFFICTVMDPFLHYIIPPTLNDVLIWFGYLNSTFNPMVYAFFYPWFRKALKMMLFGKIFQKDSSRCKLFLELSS
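Test system – hTAAR1-expressing CHO RD-HGA16 cells, Gα16-coupled · Also added – β-PEA at EC80 concentration, post-compound challenge · Compound – 3 µM, single point · Incubation – dye loading 75 min at 37 °C, then 30 min room temperature · Measured by – Fluo-8 intracellular calcium dye fluorescence, real-time kinetic reads · Benchmarks – vehicle and agonist controls · Replicates – singlicate, one well per test compound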
HCV NS3 hel inh: inhibitors of HCV NS3 helicase, primary screen, biochemical, Cy5 molecular beacon fluorescence; inhibition, % at 10.9 µM; hit rate 0.56% among 290,000; NS3 helicase DNA unwinding; Hepatitis C virus NS3 helicase;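 active = inhibition above the mean of all tested compounds plus 3 SD, set per campaign, cut at about 35% in these data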;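 note: 0% = DMSO wells and 100% = thioflavine S control wells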
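System: NS3 helicase fragment of HCV / Schedule: 1 h at 25 °C / Control set: DMSO alone as 0% and 110 µM thioflavine S as 100% / Reagent: Cy5/quencher beacon DNA duplex and ATP to start / Technique: Cy5 fluorescence / Replication: singlicate / Evaluation: % inhibition of end-to-start signal ratio versus controls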
TAAR1 ag: human TAAR1 agonists, primary screen, Fluo-8 calcium fluorescence, CHO RD-HGA16 cells; hit rate 0.99% among 360,000; AID 624467, 2012; Trace amine-associated receptor 1 (Homo sapiens), Q96RJ0; activation, % at 3 µM; vehicle wells 0%, saturating PEA agonist 100%;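 active = activation above the mean activation of all test compounds in the run plus 3 SD, cut at about 38% in these data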
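Assay system: CHO-derived RD-HGA16 cells with stable Gα16 and human TAAR1; timing: 17-24 h seeding, 75 min 37 °C dye, 30 min RT; read-out: % activation from peak over basal fluorescence ratio, DMSO-to-PEA scaled; measured by: kinetic Fluo-8 calcium fluorescence; benchmarks: low control DMSO, high control PEA (EC100); doses: 3 µM single concentration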
TAAR1 ag conf: human TAAR1 agonists, retest of hits, confirmation, Fluo-8 calcium fluorescence, CHO RD-HGA16 cells; activation, % at 3 µM; AID 651783, 2012; hit rate 82% among 2,400; shares compounds with TAAR1 ag; scaled: DMSO 0%, maximal phenethylamine 100%;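 active = activation above a cutoff set at the run's mean compound activation plus 3 SD, cut at about 39% in these data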
Ga16 nonsel ag: nonselective calcium mobilization agonists, CHO-Ga16 cells, counter-screen for hTAAR1 agonist project, cell-based, fluorescence, CHO-Ga16 parental line; shares compounds with TAAR1 ag; Fluo-8 calcium fluorescence; normalized to maximal ATP response, DMSO zero; activation, % at 3 µM; hit rate 50% among 2,400;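 active = activation above the run cutoff, the mean activation over all tested wells plus 3 SD, cut at about 12% in these data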;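 note: 0% = DMSO wells and 100% = maximal ATP response on the peak over basal ratio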
TAAR1 desensitize: TAAR1 desensitization by agonist hits, confirmation, counter-screen for TAAR1 agonist project, cell-based, fluorescence, tachyphylaxis. hit rate 46% among 2,400. CHO RD-HGA16 hTAAR1, Fluo-8 calcium, beta-PEA response inhibition. shares compounds with TAAR1 ag. inhibition, % at 3 µM;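 active = inhibition above the run cutoff, the mean inhibition of all test compounds plus 3 SD, cut at about 49% in these data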;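 note: beta-PEA stimulus applied at its EC80; loss of beta-PEA calcium signal after compound pretreatment read as receptor desensitization; 0% = DMSO with beta-PEA at EC80 and 100% = DMSO alone without agonist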
Ga16 nonsel ant: inhibition of ATP-evoked calcium response in CHO-Ga16 cells, counter-screen for TAAR1 agonist project, cell-based, fluorescence | shares compounds with TAAR1 ag | CHO-Ga16 ATP-induced calcium, Fluo-8 fluorescence | inhibition, % at 3 µM | hit rate 39% among 2,400 | AID 651952, 2012;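 active = inhibition above the plate's mean compound inhibition plus 3 SD, computed per plate, cut at about 22% in these data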;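 note: 0% = EC80 ATP with DMSO and 100% = DMSO wells without ATP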
Numbers without * were called inactive; i = inactive; x = not tested or not shown.

SMILES	core dimer inh	rCAG binder	TAAR1 antagonist	HCV NS3 hel inh	TAAR1 ag	TAAR1 ag conf	Ga16 nonsel ag	TAAR1 desensitize	Ga16 nonsel ant
C=CCNc1nc(NCCCN2CCCC2=O)c2sc(-c3ccccc3)cc2n1	x	6	-4	x	2	x	x	x	x
CC1CN(Cc2ccccc2)C(=S)N(c2ccccc2)C1=O (stereo not drawn)	x	-2	-7	x	2	x	x	x	x
Cc1ccc2c(c1)N(CC(=O)NCC(C)c1ccccc1)C(=O)c1cccnc1O2 (stereo not drawn)	3	-5	47	-3	56*	74*	3	50*	10
CC1CCCCN1S(=O)(=O)c1ccc(C(=O)N(CCCN(C)C)c2nc3ccc(Br)cc3s2)cc1 (stereo not drawn)	-28	-2	46	-38	51*	69*	52*	57*	56*
CC(=O)CSc1ncnc2sc3c(c12)CCC3	1	0	-30	9	3	x	x	x	x
CCCNC(=O)C[C@H]1CC[C@H]2[C@@H](COc3ccc(NC(=O)Nc4ccc(C#N)cc4)cc3C(=O)N2C)O1	x	5	x	x	x	x	x	x	x
Cc1ccc(-c2cccc3[nH]cc(C)c23)s1	x	3	x	x	x	x	x	x	x
CCOC(=O)CC[C@@]1(C(=O)OCC)C[C@@H](CC(=O)NCCCOC)C(=O)N2CCCC=C21	x	2	x	x	x	x	x	x	x
Clc1ccc(-n2ncc3c(N4CCCCCC4)ncnc32)cc1	-7	2	9	-8	-1	x	x	x	x
C=CCN1C(C(=O)OC)CN(Cc2cn(Cc3ccc(C)cc3)nn2)CCS1(=O)=O (stereo not drawn)	x	-1	x	x	x	x	x	x	x
CCCc1cc(=O)[nH]c(SCC(=O)c2ccc3c(c2)NC(=O)CO3)n1	-3	5	5	-10	54*	5	7	-2	6
Cc1cccc(NC(=O)NNC(=O)c2cc3ccccc3cc2O)c1C	-2	30	4	9	2	x	x	x	x
CCOc1ccc(NS(=O)(=O)c2ccc(C(=O)NCC(c3ccco3)N3CCCC3)cc2)cc1 (stereo not drawn)	x	6	28	x	65*	83*	39*	44	29*
CCN1C(=O)/C(=C/C=C2\N(CC)c3cc(S(=O)(=O)N(C)C)ccc3N2c2ccccc2)SC1=S	-2	-1	36	0	62*	48*	56*	72*	78*
COC(=O)[C@]12C[C@H](CC(=O)NCCc3ccccc3OC)C(=O)N(Cc3ccccc3)C1=C[C@H](C(C)(C)C)O[C@@H]2C	x	1	54*	x	65*	80*	4	53*	6
COc1ccc(OC)c(S(=O)(=O)N2CCCC(C(=O)N3CCN(Cc4ccccc4)CC3)C2)c1 (stereo not drawn)	x	1	x	x	x	x	x	x	x
CCOc1ccc(N/C(N)=N/c2nc(C)cc(C)n2)cc1	-3	13	97*	-8	70*	51*	39*	93*	81*
COc1cccc(-c2ccc(NC(=O)C3CCCN(Cc4cnc(N(C)C)s4)C3)cc2)c1 (stereo not drawn)	-2	3	28	-67	63*	64*	33*	30	18
CC(=O)c1ccc(N2CCN(C(=O)c3cc4c(C)nc5ccccc5c4o3)CC2)cc1	2	3	3	-10	10	x	x	x	x
COc1cccc(-c2c(C(=O)N/N=C/c3ccc(C)s3)nnn2-c2nonc2N)c1	13	6	17	1	65*	87*	44*	40	12
COc1ccccc1/C=C/C(=O)OCC(=O)Nc1nnc(-c2ccccc2)o1	x	30	-15	x	-2	x	x	x	x
O=C(C1CCCN(S(=O)(=O)c2cccc3nsnc23)C1)N1CCc2ccccc2C1 (stereo not drawn)	8	2	3	-11	47*	54*	10	43	23*
CC(=O)c1c(C)oc2ccc(NS(=O)(=O)c3ccc(O)c(C(=O)O)c3)cc12	8	19	-3	11	-2	x	x	x	x
Cn1c(CN2CCCC2)nc2cc(NS(=O)(=O)c3ccc(Cl)cc3)ccc21	-1	7	8	-18	69*	93*	30*	22	8
Cc1ccc(N2CN(CCC3=CCCCC3)CNC2=S)cc1	0	-7	-2	-1	49*	56*	2	10	9
SMILES	core dimer inh	rCAG binder	TAAR1 antagonist	HCV NS3 hel inh	TAAR1 ag	TAAR1 ag conf	Ga16 nonsel ag	TAAR1 desensitize	Ga16 nonsel ant
CN(CCC#N)c1ccc(/C=C(\C#N)c2ccccn2)cc1	-9	i	19	-1	86*	3	5	8	10
CC(=O)Nc1cccc(C(=O)N/N=C/c2ccccc2F)c1	-1	2	10	2	5	x	x	x	x
O=C(CSCc1c(F)cccc1Cl)NCCc1ccccc1	-8	-6	12	10	43*	80*	1	39	-2
Cc1ccnc(NC(=O)c2cccc(NC(=O)COc3ccccc3)c2)c1	-5	-5	18	-2	10	x	x	x	x
O=C(CSc1nccc(=O)[nH]1)N1CCc2ccccc2C1	-18	0	x	-7	x	x	1	x	6
CC1(c2ccc(Cl)cc2)NC(=O)N(CC(=O)N2CCc3ccccc32)C1=O (stereo not drawn)	x	4	73*	x	97*	114*	74*	77*	55*
N#C/C(=C\c1ccccn1)c1nc2ccccc2s1	-1	-2	75*	5	72*	19	29*	41	53*
COc1ccc(NS(=O)(=O)c2ccc(C(=O)N3CCC(C)CC3)cc2)cc1	x	0	26	x	91*	76*	40*	39	26*
CCOC(=O)[C@@]12CCCC=C1N(CCc1ccc(Cl)cc1)C(=O)[C@H]2CC(=O)NCCc1ccccc1OC	x	5	x	x	x	x	x	x	x
CN(C)CC(=O)N[C@@H]1C[C@@H]2O[C@@H](CO)CC[C@@H]2O[C@@H]1CCc1ccc(C#Cc2ccccc2)cc1	x	6	x	x	x	x	x	x	x
O=C(Nc1cccc(-c2csc(Nc3ccc(Cl)cc3)n2)c1)c1ccccc1	18	24	41	x	4	x	x	x	x
N#Cc1ccc(Cn2ccc3ccc(-c4ccc5ccn(Cc6ccc(C#N)cc6)c5c4)cc32)cc1	x	13	x	x	x	x	x	x	x
O=C(COc1cccc([N+](=O)[O-])c1)N/N=C/c1ccco1	0	0	3	13	13	x	x	x	x
O=C(NCCN1CCC(Cc2ccccc2)CC1)C1CCCN(S(=O)(=O)c2cccs2)C1 (stereo not drawn)	x	1	x	x	x	x	x	x	x

Compound activity as filed in PubChem BioAssay.
